# ChEMBL document CHEMBL1128325, “Microsphere formation in a series of derivatized alpha-amino acids: properties, molecular modeling, and oral delivery of salmon calcitonin” (J Med Chem, 1995)
# Assay: Partition coefficient (logP)
# Format: physicochemical
# Conditions: octanol/water
# Outline: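 Computed rather than measured: derived from the reported experimental log P values of the parent amino acids by adding fragment constants for the N-substituent.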
row,SMILES,logP
1,CC(=O)NC(Cc1ccccc1)C(=O)O (stereo unspecified) [AFALANINE],-0.7

# Same assay, conditions: octanol/water; read-out: logP
row,SMILES,logP
1,O=C(NCCCCC(NC(=O)c1ccccc1)C(=O)O)c1ccccc1 (stereo unspecified),-1.22
2,O=CNC(Cc1ccccc1)C(=O)O (stereo unspecified),-1.21
3,CC(=O)NC(Cc1ccccc1)C(N)=O (stereo unspecified),-1.76
4,O=C(NCCCC(NC(=O)c1ccccc1)C(=O)O)c1ccccc1 (stereo unspecified),-1.29
5,COC(=O)C(Cc1ccccc1)NC(=O)c1ccccc1 (stereo unspecified),-0.13
6,NCCCCC(NS(=O)(=O)c1ccccc1)C(=O)O (stereo unspecified),-2.8
7,O=C(NC(Cc1ccccc1)C(=O)O)c1ccccc1O (stereo unspecified),-0.53
8,CC(C)CC(NS(=O)(=O)c1ccccc1)C(=O)O (stereo unspecified),-1.69
9,O=C(O)C(CO)NS(=O)(=O)c1ccccc1 (stereo unspecified),-3.98
10,O=C(CC(=O)c1ccccc1)NC(Cc1ccccc1)C(=O)O (stereo unspecified),-1.34
11,CC(C)C(NS(=O)(=O)c1ccccc1)C(=O)O (stereo unspecified),-1.8
12,CNC(Cc1ccccc1)C(=O)O (stereo unspecified),-0.93
13,O=C(NC(Cc1ccccc1)C(=O)O)C1CCCCC1 (stereo unspecified),-0.27
14,O=C(NC(Cc1ccccc1)C(=O)O)C1CCCC1 (stereo unspecified),-0.77
15,O=C(Cc1ccccc1)NC(Cc1ccccc1)C(=O)O (stereo unspecified),-0.13
16,CN(C)C(Cc1ccccc1)C(=O)O (stereo unspecified),-0.43
17,NC(=O)C(Cc1ccccc1)NC(=O)c1ccccc1 (stereo unspecified),-1.89
18,O=C(NC(Cc1ccccc1)C(=O)O)OCc1ccccc1 (stereo unspecified),-1.11
19,O=C(O)C(Cc1ccccc1)NS(=O)(=O)c1ccccc1 (stereo unspecified),-1.41
20,COC(=O)C(Cc1ccccc1)NC(C)=O (stereo unspecified),-0.2
21,O=C(NC(Cc1ccc(O)cc1)C(=O)O)c1ccccc1 (stereo unspecified),-2.24

# Second part, the molecule after the results:
row,logP,SMILES
1,-0.63,O=C(NC(Cc1ccccc1)C(=O)O)c1ccccc1 (stereo unspecified)
2,-2.68,O=C([O-])CNC(=O)c1ccccc1.[Na+]
3,-0.91,CC(C)CC(NC(=O)c1ccccc1)C(=O)O (stereo unspecified)
4,-2.29,O=C(O)CCC(NC(=O)c1ccccc1)C(=O)O (stereo unspecified)
5,-1.3,CC(C)C(NC(=O)c1ccccc1)C(=O)O (stereo unspecified)
6,-2.79,O=C(O)CC(NC(=O)c1ccccc1)C(=O)O (stereo unspecified)
7,-2.14,CC(NC(=O)c1ccccc1)C(=O)O (stereo unspecified)
8,-2.02,NCCCCC(NC(=O)c1ccccc1)C(=O)O (stereo unspecified)
9,-2.09,NCCCC(NC(=O)c1ccccc1)C(=O)O (stereo unspecified)
